Source: ChEMBL document CHEMBL4261646, “Bisphosphonate Inhibitors of Mammalian Glycolytic Aldolase” (J Med Chem, 2018)
pEC50, pIC50, pKi: −log10 of the molar value. Activity calls are given as the source filed them. The calls are words filed in the database; no cut-off is given here.

Key:
[1] = (§1) Dual competitive-inhibition of fructose-bisphosphate aldolase (unknown origin) using FBP as substrate and […] in presence of constant enzyme concentration by UV-Vis spectrophotometry dependent TIM/GDH coupled assay based double-reciprocal plot analysis; parameters: species or system Homo sapiens
How it was run: (§2)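 Recombinant rabbit muscle aldolase was expressed in E. coli BL21-SI. Cleavage of FBP was coupled to TIM/GDH, and NADH oxidation was followed at 340 nm at 25 °C. Buffer was 50 mM Tris-acetate pH 7.5 with 1 mM EDTA and 0.3 mM NADH. Initial rates were fitted to a two-site reversible linear competitive model. At least three independent assays.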

[2] = as §1, with “origin) assessed as inhibition constant for two competitive binding sites in enzyme active site” for “origin)”; parameters: species or system Homo sapiens; how it was run: as §2
[3] = Competitive-inhibition of fructose-bisphosphate aldolase (unknown origin) using FBP as substrate and […] in presence of constant enzyme concentration by UV-Vis spectrophotometry dependent TIM/GDH coupled assay based double-reciprocal plot analysis; parameters: species or system Homo sapiens
How it was run: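 Recombinant rabbit muscle aldolase at 0.01 μg/mL in TIM/GDH-coupled assay (NADH oxidation at 340 nm, 25 °C, Tris-acetate pH 7.5, 0.3 mM NADH).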

[4] = test system: HeLa; assay: Growth inhibition of human HeLa cells at 1 to 50 uM after 24 to 72 hrs by trypan blue exclusion assay; type: functional, cell-based
How it was run: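 HeLa cells were seeded at 3 x 10^5 cells/plate and grown in DMEM at 37 °C/5% CO2 with filter-sterilized inhibitor for 24, 48 or 72 h. Cells were trypsinized (0.25%), pelleted and resuspended. Total cells were counted by Trypan blue exclusion on a hemocytometer. At least three independent experiments; Student's two-tailed t-test.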

[5] = Inhibition of fructose-bisphosphate aldolase (unknown origin); parameters: species or system Homo sapiens
[6] = test system: HeLa; assay: Growth inhibition of human HeLa cells at 10 uM after 72 hrs by trypan blue exclusion assay relative to control; type: functional; conditions: read-out: GI
How it was run: (§3)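 Cells seeded in DMEM (HeLa 3 x 10^5, HEK293 2 x 10^5 per plate) were kept at 37 °C, 5% CO2 with filter-sterilized compound for 24, 48 or 72 h. Cells were trypsinized and total counts made by Trypan blue exclusion on a hemocytometer. Student's two-tailed t-test; at least three independent experiments.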

[7] = test system: HeLa; assay: Growth inhibition of human HeLa cells after 72 hrs by trypan blue exclusion assay relative to control; type: functional, cell-based; how it was run: as §3
[8] = Inhibition of fructose-bisphosphate aldolase (unknown origin) using FBP as substrate and NADH preincubated for 30 mins followed by substrate addition by UV-Vis spectrophotometry based TIM/GDH coupled assay; parameters: species or system Homo sapiens
How it was run: (§4)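 Recombinant rabbit muscle aldolase was pre-incubated for the listed time with inhibitor at 0.01–20 μM, then assayed with 10 μM FBP. Cleavage was read by TIM/GDH coupling as NADH oxidation at 340 nm, 25 °C, in 50 mM Tris-acetate pH 7.5, 1 mM EDTA, 0.3 mM NADH. IC50 was taken from a 4-parameter fit; at least three independent assays.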

[9] = Slow binding inhibition of fructose-bisphosphate aldolase (unknown origin) assessed as overall inhibition constant using FBP as substrate and NADH by UV-Vis spectrophotometry dependent TIM/GDH coupled assay based Dixon plot analysis; parameters: species or system Homo sapiens
How it was run: (§5)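 Recombinant rabbit muscle aldolase, TIM/GDH-coupled NADH oxidation at 340 nm, 25 °C, in Tris-acetate pH 7.5 buffer with 1 mM EDTA and 0.3 mM NADH. Progress curves were recorded with 20–200 μM FBP and 0.5–75 μM inhibitor. Slow-binding constants came from non-linear regression under the Morrison–Walsh model; at least three independent assays.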

[10] = Inhibition of fructose-bisphosphate aldolase (unknown origin) using FBP as substrate and NADH preincubated for 90 mins followed by substrate addition by UV-Vis spectrophotometry based TIM/GDH coupled assay; parameters: species or system Homo sapiens; how it was run: as §4
[11] = test system: HEK293; assay: Growth inhibition of HEK293 cells at 1 to 50 uM after 24 to 72 hrs by trypan blue exclusion assay; type: cell-based; conditions: human, hek293, 50 µM; how it was run: as §3
[12] = Inhibition of fructose-bisphosphate aldolase (unknown origin) using FBP as substrate and NADH preincubated for 0 mins followed by substrate addition by UV-Vis spectrophotometry based TIM/GDH coupled assay; parameters: species or system Homo sapiens; how it was run: as §4
[13] = test system: HeLa; assay: Growth inhibition of human HeLa cells at 50 uM after 72 hrs by trypan blue exclusion assay relative to control; type: functional; conditions: read-out: GI; how it was run: as §3
[14] = Inhibition of fructose-bisphosphate aldolase (unknown origin) using FBP as substrate and NADH preincubated for 180 mins followed by substrate addition by UV-Vis spectrophotometry based TIM/GDH coupled assay; parameters: species or system Homo sapiens; how it was run: as §4
[15] = Slow binding inhibition of fructose-bisphosphate aldolase (unknown origin) assessed as dibasic species population adjusted overall inhibition constant using FBP as substrate and NADH by UV-Vis spectrophotometry dependent TIM/GDH coupled assay based Dixon plot analysis; parameters: species or system Homo sapiens; conditions: read-out: Ki(app)
[16] = Inhibition of fructose-bisphosphate aldolase (unknown origin) using FBP as substrate and NADH preincubated for 10 mins followed by substrate addition by UV-Vis spectrophotometry based TIM/GDH coupled assay; parameters: species or system Homo sapiens; how it was run: as §4
[17] = test system: HeLa; assay: Growth inhibition of human HeLa cells assessed as transport efficiency corrected EC50 for after 72 hrs by trypan blue exclusion assay relative to control; type: functional, cell-based
[18] = Slow binding inhibition of fructose-bisphosphate aldolase (unknown origin) assessed as dissociation constant using FBP as substrate and NADH by UV-Vis spectrophotometry dependent TIM/GDH coupled assay based Dixon plot analysis; parameters: species or system Homo sapiens; how it was run: as §5
[19] = Slow binding inhibition of fructose-bisphosphate aldolase (unknown origin) assessed as dibasic species population adjusted dissociation constant using FBP as substrate and NADH by UV-Vis spectrophotometry dependent TIM/GDH coupled assay based Dixon plot analysis; parameters: species or system Homo sapiens; conditions: read-out: Ki(app)
[20] = Inhibition of rabbit muscle fructose-bisphosphate aldolase using FBP as substrate and NADH by spectrophotometry based coupled enzyme assay; parameters: species or system Oryctolagus cuniculus
How it was run: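 Recombinant rabbit muscle aldolase was expressed in E. coli. FBP cleavage was coupled to triose-phosphate isomerase/glycerol-3-phosphate dehydrogenase, and NADH oxidation was read at 340 nm at 25 °C. Buffer was 50 mM Tris-acetate pH 7.5 with 1 mM EDTA and 0.3 mM NADH. Reactions were started by adding enzyme. At least three independent assays.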

For `O=P(O)(O)C(c1ccc2cc(O)ccc2c1)P(=O)(O)O`, the pKi [1] was 4.89 and the pKi [2] was 5.05.
With `O=P(O)(O)Oc1ccc(C(P(=O)(O)O)P(=O)(O)O)cc1` the pKi [3] was 4.38 and the “growth inhibition (GI)” value [4] was “inactive”.
With `O=P(O)(O)Oc1ccc2cc(OP(=O)(O)O)ccc2c1` the pKi [3] was 6.55 and the pKi [5] was 6.55.
With `O=P([O-])([O-])Oc1ccc2cc(C(P(=O)([O-])[O-])P(=O)([O-])[O-])ccc2c1.[Li+].[Li+].[Li+].[Li+].[Li+].[Li+]` the inhibition of growth at 10 µM [6] was 30%, the pEC50 [7] was 4.30 and the pIC50 [8] was 6.89. For the same compound, the pKi [9] was 7.42, the pIC50 [10] was 7.22 and the “growth inhibition (GI)” value [11] was “Non-Toxic”. It also gave a pIC50 [12] of 6.17, an inhibition of growth at 50 µM [13] of 50% and a pIC50 [14] of 7.17. The pKi [15] was 8.12, the pIC50 [16] was 6.77 and the pEC50 [17] was 7.12. For the same compound, the pKi [18] was 6.55 and the pKi [19] was 7.25.
`O=C(COP(=O)(O)O)[C@@H](O)[C@@H](O)[C@H](O)COP(=O)(O)O` gave a pKi [20] of 3.92.
